Assay results taken from ChEMBL document CHEMBL1147726, “Prodrug forms of N-[(4-deoxy-4-amino-10-methyl)pteroyl]glutamate-gamma-[psiP(O)(OH)]-glutarate, a potent inhibitor of folylpoly-gamma-glutamate synthetase: synthesis and hydrolytic stability” (J Med Chem, 2006).

Assays:
[1] = Half life of hydrolysis rate in phosphate buffer at pH 8.0; type: ADME
Summary of the method: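 Prodrug was diluted into 20 mM phosphate buffer, pH 8.0, containing 5% DMSO, with serial dilutions made in the same phosphate. Loss of the parent ester and formation of products were monitored over time by HPLC (UV at 254 and 310 nm). t = 0 is autosampler injection. Ester decay was fit to pseudo-first-order kinetics to give the half-life.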

CHO [2] = experiment: Cytotoxicity against R2 mutant cells derived from CHO cells with reduced expression of RFC; type: functional, cell-based; settings: Cricetulus griseus
Summary of the method: (§1)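 CHO-derived cells grown in RPMI 1640 medium and exposed continuously to compound for 72 h. Serial dilutions were made in DMSO. Viability was read with a CellTiter-Blue assay. IC50 was taken from dose-response curves over 1 nM to 1 µM.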

CHO [3] = experiment: Cytotoxicity against Pro3 cells derived from CHO cells with fully functional reduced folate carrier; type: cell-based; settings: Cricetulus griseus; summary of the method: as §1
CHO [4] = experiment: Cytotoxicity in RFC deficient 43-10 cells derived from CHO cells transfected with human RFC cDNA; type: functional, cell-based; settings: Cricetulus griseus; summary of the method: as §1
[5] = Half life of hydrolysis rate in RPMI-1640 medium at pH 8.0; type: ADME
Summary of the method: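 Prodrug stock was diluted into RPMI-1640 cell medium (pH 8.0) and filtered, and disappearance of the ester was followed by HPLC with UV detection at 254 and 310 nm. t = 0 is the time the autosampler injected the sample. The half-life was determined from the HPLC data.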

COC(=O)CCC(CP(=O)(O)CCC(NC(=O)c1ccc(N(C)Cc2cnc3nc(N)nc(N)c3n2)cc1)C(=O)OC)C(=O)OC (configuration not stated)
half-life [1]: > 100 h
IC50 (CHO [2]): > 1 µM
IC50 (CHO [3]): 0.5 µM
IC50 (CHO [4]): 0.3 µM

COP(=O)(CCC(NC(=O)c1ccc(N(C)Cc2cnc3nc(N)nc(N)c3n2)cc1)C(=O)OCOC(=O)C(C)(C)C)CC(CCC(=O)OCOC(=O)C(C)(C)C)C(=O)OCOC(=O)C(C)(C)C (configuration not stated)
half-life [5]: 1 h
half-life [1]: 3 h
IC50 (CHO [2]): > 1 µM
IC50 (CHO [3]): > 1 µM
IC50 (CHO [4]): 0.8 µM

CN(Cc1cnc2nc(N)nc(N)c2n1)c1ccc(C(=O)NC(CCP(=O)(O)CC(CCC(=O)OCOC(=O)C(C)(C)C)C(=O)OCOC(=O)C(C)(C)C)C(=O)OCOC(=O)C(C)(C)C)cc1 (configuration not stated)
half-life [5]: 3 h
half-life [1]: 8 h
IC50 (CHO [2]): 0.35 µM
IC50 (CHO [3]): 0.7 µM
IC50 (CHO [4]): 0.25 µM

CN(Cc1cnc2nc(N)nc(N)c2n1)c1ccc(C(=O)NC(CCP(=O)(O)CC(CCC(=O)O)C(=O)O)C(=O)O)cc1 (configuration not stated)
IC50 (CHO [2]): > 1 µM
IC50 (CHO [3]): > 1 µM
IC50 (CHO [4]): > 1 µM
